Assay results: ChEMBL document CHEMBL1127464, “Inhibitors of HIV-1 proteinase containing 2-heterosubstituted 4-amino-3-hydroxy-5-phenylpentanoic acid: synthesis, enzyme inhibition, and antiviral activity” (J Med Chem, 1994)

Experiments:
[1] = tested on: MT4; test: Antiviral activity by analysis of p26 antigen concentration for HIV-2 strain EHO, replication in MT-4 cells; type: functional, cell-based; conditions: Homo sapiens
[2] = target: Pepsin A (Sus scrofa, UniProt P00791); test: Selectivity for their inhibitory potency against porcine pepsin
How it was run: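 Porcine pepsin assayed in 0.1 M glycine–HCl, pH 2.0, with 0.5% hemoglobin substrate and [14C]methylhemoglobin tracer.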

[3] = tested on: MT4; test: Antiviral activity by analysis of p24 antigen concentration for HIV-1 strain IIIB in de novo infected MT-4 cells; type: functional, cell-based; conditions: Homo sapiens
[4] = tested on: Human immunodeficiency virus 1; test: Antiviral activity by observing cytopathic effect induced by HIV-1 strain IIIB in de novo infected MT-4 cells; type: functional, organism-based; conditions: Human immunodeficiency virus 1, MT4
[5] = target: T1, Cathepsin D (Homo sapiens, UniProt P07339); test: (§1) Selectivity for their inhibitory potency against human cathepsin D.; type: functional
[6] = target: Human immunodeficiency virus type 1 protease (Human immunodeficiency virus 1, UniProt Q72874); test: Inhibitory constant against HIV-1 protease
How it was run: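 HIV-1 proteinase expressed in E. coli JM 105 and purified to homogeneity. Initial rates were taken from the absorbance decrease at 298 nm. IC50 came from a fit of the initial velocities. Ki was derived from IC50 accounting for enzyme, substrate and Km. Mean of two determinations.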

[7] = target: T2, Renin (Homo sapiens, UniProt P00797); test: Selectivity for their inhibitory potency against human renin
T2 sequence (P00797 whole entry): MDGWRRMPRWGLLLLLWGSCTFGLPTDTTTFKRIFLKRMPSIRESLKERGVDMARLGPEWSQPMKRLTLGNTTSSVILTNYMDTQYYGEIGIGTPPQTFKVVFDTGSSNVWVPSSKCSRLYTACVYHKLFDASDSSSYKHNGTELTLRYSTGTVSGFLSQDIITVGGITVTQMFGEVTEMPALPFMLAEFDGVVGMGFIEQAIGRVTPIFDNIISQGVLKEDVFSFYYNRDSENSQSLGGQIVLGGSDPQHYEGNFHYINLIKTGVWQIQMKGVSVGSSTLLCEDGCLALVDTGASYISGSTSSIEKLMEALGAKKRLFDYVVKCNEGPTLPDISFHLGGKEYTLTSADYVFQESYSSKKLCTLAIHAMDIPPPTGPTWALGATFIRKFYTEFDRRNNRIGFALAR

[8] = target: T1, Cathepsin D; test: as §1

T1 sequence (P07339 65-162 limits assumed): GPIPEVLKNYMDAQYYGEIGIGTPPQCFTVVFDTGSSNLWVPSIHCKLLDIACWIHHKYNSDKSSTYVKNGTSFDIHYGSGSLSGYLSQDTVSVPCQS
T1 sequence (P07339 169-412 limits assumed): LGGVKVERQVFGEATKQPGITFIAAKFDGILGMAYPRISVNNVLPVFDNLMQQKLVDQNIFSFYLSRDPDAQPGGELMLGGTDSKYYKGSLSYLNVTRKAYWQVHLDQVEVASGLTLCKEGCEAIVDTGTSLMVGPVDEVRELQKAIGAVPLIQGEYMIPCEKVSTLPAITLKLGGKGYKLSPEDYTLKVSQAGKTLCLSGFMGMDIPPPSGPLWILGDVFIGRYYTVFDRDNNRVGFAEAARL
Chain of Pepsin A (P00791 whole entry): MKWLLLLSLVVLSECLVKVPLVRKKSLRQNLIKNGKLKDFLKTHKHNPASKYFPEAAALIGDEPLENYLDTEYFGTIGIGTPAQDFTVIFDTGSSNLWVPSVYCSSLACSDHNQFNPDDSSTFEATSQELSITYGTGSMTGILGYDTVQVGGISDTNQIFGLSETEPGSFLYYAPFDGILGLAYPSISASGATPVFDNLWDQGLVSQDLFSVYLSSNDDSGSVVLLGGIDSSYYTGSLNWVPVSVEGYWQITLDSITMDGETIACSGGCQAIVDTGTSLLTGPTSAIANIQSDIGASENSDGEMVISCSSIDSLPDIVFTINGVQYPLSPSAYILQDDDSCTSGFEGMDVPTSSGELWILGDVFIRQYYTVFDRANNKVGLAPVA

SMILES	IC50 [1] [µM]	IC50 [2] [µM]	IC50 [3] [µM]	IC50 [4] [µM]	IC50 [5] [µM]	Ki [6] [µM]	IC50 [7] [µM]	IC50 [8] [µM]
CC(C)[C@H](NC(=O)OCc1ccccc1)C(=O)N[C@@H](Cc1ccccc1)[C@@H](O)[C@@H](NCc1ccccc1)C(=O)N[C@H](C(=O)NCc1ccccc1)C(C)C	> 3	> 10	0.315	0.58	0.035	0.0061	> 10	
COc1ccc(CN[C@@H](C(=O)N[C@H](C(=O)NCc2nc3ccccc3[nH]2)C(C)C)[C@H](O)[C@H](Cc2ccccc2)NC(=O)[C@@H](NC(=O)CCc2ccc(O)cc2)C(C)(C)C)cc1		> 10	0.021	0.096		0.013	> 10	> 10
CC(C)[C@H](NC(=O)[C@H](NCc1ccccc1)[C@H](O)[C@H](Cc1ccccc1)NC(=O)[C@@H](NC(=O)OCc1ccccc1)C(C)(C)C)C(=O)NCc1ccccc1	1.4	> 10	0.093	0.32		0.0092	> 10	0.06
COc1ccc(CN[C@@H](C(=O)N[C@H](C(=O)NCc2nc3ccccc3[nH]2)C(C)C)[C@H](O)[C@H](Cc2ccccc2)NC(=O)[C@@H](NC(=O)C(C)Oc2ccccc2)C(C)(C)C)cc1 (stereo partly specified)	0.47	> 10	0.0079	0.038		0.006	> 10	2
COc1ccc(CN[C@@H](C(=O)N[C@H](C(=O)NCc2ccccc2)C(C)C)[C@H](O)[C@H](Cc2ccccc2)NC(=O)[C@@H](NC(=O)OCc2ccccc2)C(C)C)cc1	0.81	> 10	0.132	0.32		0.0074	> 10	0.11
COc1ccc(CN[C@@H](C(=O)N[C@H](C(=O)NCc2nc3ccccc3[nH]2)C(C)C)[C@H](O)[C@H](Cc2ccccc2)NC(=O)[C@@H](NC(=O)OCc2ccccc2)C(C)(C)C)cc1	0.385	> 10	0.0054	0.014		0.0046	> 10	1
CC(C)[C@H](NC(=O)OCc1ccccc1)C(=O)N[C@@H](Cc1ccccc1)[C@@H](O)[C@@H](NCc1ccc(Cl)cc1)C(=O)N[C@H](C(=O)NCc1nc2ccccc2[nH]1)C(C)C				0.12		0.0061		
CC(C)[C@H](NC(=O)OC(C)(C)C)C(=O)N[C@@H](Cc1ccccc1)[C@@H](O)[C@@H](NCc1ccccc1)C(=O)N[C@H](C(=O)NCc1ccccc1)C(C)C				> 3		0.215		
CC[C@H](NC(=O)OCc1ccccc1)C(=O)N[C@@H](Cc1ccccc1)[C@@H](O)[C@@H](NCc1ccccc1)C(=O)N[C@H](C(=O)NCc1ccccc1)C(C)C				2		0.0171		
COc1ccc(CN[C@@H](C(=O)N[C@H](C(=O)NCc2nc3ccccc3[nH]2)C(C)C)[C@H](O)[C@H](Cc2ccccc2)NC(=O)[C@@H](NC(=O)OCc2ccccc2)C(C)C)cc1	0.46	> 10	0.0097	0.025		0.0034	> 10	0.38
CC(C)[C@H](NC(=O)[C@H](NCc1ccc(Cl)cc1)[C@H](O)[C@H](Cc1ccccc1)NC(=O)[C@@H](NC(=O)OCc1ccccc1)C(C)(C)C)C(=O)NCc1nc2ccccc2[nH]1	0.24	> 10	0.0113	0.034		0.0075	> 10	1.8
CC(C)[C@H](NC(=O)CCCCCN)C(=O)N[C@@H](Cc1ccccc1)[C@@H](O)[C@@H](NCc1ccccc1)C(=O)N[C@H](C(=O)NCc1ccccc1)C(C)C				> 3		0.033		
CC(C)[C@H](NC(=O)OCc1ccccc1)C(=O)N[C@@H](Cc1ccccc1)[C@@H](O)[C@@H](NCc1ccccc1)C(=O)N[C@H](C(=O)OCc1nc2ccccc2[nH]1)C(C)C				> 3		0.029		
CC(C)[C@H](NC(=O)OCc1ccccc1)C(=O)N[C@@H](Cc1ccccc1)[C@@H](O)[C@@H](NCCc1ccccc1)C(=O)N[C@H](C(=O)NCc1ccccc1)C(C)C				> 3		0.034		
CC(C)[C@H](NC(=O)[C@H](NCc1ccccc1)[C@H](O)[C@H](Cc1ccccc1)NC(=O)[C@H](Cc1cnc[nH]1)NC(=O)OCc1ccccc1)C(=O)NCc1ccccc1				> 3		0.029		
CC(C)C[C@H](NC(=O)[C@H](NCc1ccccc1)[C@H](O)[C@H](Cc1ccccc1)NC(=O)[C@@H](NC(=O)OCc1ccccc1)C(C)C)C(=O)NCc1ccccc1				> 3		0.044		
